The source made the active and inactive calls. The rule behind the calls is not given here.
Key:
[1] = Cytotoxicity against HECPP cells assessed as reduction of cell viability at 600 ug/mL after 24 hrs by MTT assay; format: cell-based; settings: mouse
Procedure, shortened: (§1)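 HECPP murine endothelial cells in M199 with 10% FCS, 37 °C, 5% CO₂. Seeded at 10⁵ cells/well, incubated overnight, then exposed to compound for 24 h. MTT added for 2 h and formazan dissolved in 0.04 N HCl/isopropanol. Absorbance read at 550 nm with 630 nm reference, expressed as percent of metabolically active cells.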

HECPP [2] = assay: Activation of NF-kappaB in HECPP cells at 300 ug/mL; format: functional, cell-based; settings: Mus musculus
Procedure, shortened: (§2)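 HECPP murine endothelial cells (2.5 × 10⁷) exposed to compound for 2 h. Nuclear extracts prepared, and 5 µg nuclear protein incubated with poly(dI/dC) on ice for 10 min. A ³²P-labeled κ-enhancer NF-κB consensus oligonucleotide was then added. Complexes were resolved on a 4% polyacrylamide gel in 0.25× TBE at 150 V for 2 h, then read by autoradiography (EMSA).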

HECPP [3] = assay: Activation of NF-kappaB in HECPP cells at 1000 ug/mL; format: functional, cell-based; settings: Mus musculus; procedure, shortened: as §2
Splenocyte [4] = assay: Induction of TNF secretion in mouse splenocytes at 100 ug/mL after 4 hrs; format: functional
Procedure, shortened: (§3)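 Primary male mouse splenocytes, RBC-lysed, plated at 3 × 10⁶ cells/well in Alpha-MEM with 10% FCS. Treated with compound for 4 h at 37 °C. Supernatant TNF measured by ELISA, each sample in duplicate, with triplicate wells per condition. Mean ± SEM reported.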

MC-38 (Mus musculus) [5] = assay: Induction of hemorrhagic necrosis in colon 38 tumor bearing C57B1/6 mouse at 200 mg/kg, ip after 24 hrs relative to control; settings: route intraperitoneal
[6] = Cytotoxicity against HECPP cells assessed as reduction of cell viability at 300 ug/mL after 24 hrs by MTT assay; format: cell-based; settings: mouse; procedure, shortened: as §1
HECPP [7] = assay: Activation of NF-kappaB in HECPP cells at 30 ug/mL; format: functional, cell-based; settings: Mus musculus; procedure, shortened: as §2
Splenocyte [8] = assay: Induction of TNF secretion in mouse splenocytes at 30 ug/mL after 4 hrs; format: functional; procedure, shortened: as §3
[9] = Induction of TNF production in murine splenocytes at 100 ug/mL
MC-38 (Mus musculus) [10] = assay: Induction of hemorrhagic necrosis in colon 38 tumor bearing C57B1/6 mouse at 190 mg/kg, ip after 24 hrs relative to control; settings: route intraperitoneal
HECPP [11] = assay: Activation of NF-kappaB in HECPP cells at 10 ug/mL; format: functional, cell-based; settings: Mus musculus; procedure, shortened: as §2
Splenocyte [12] = assay: Induction of TNF secretion in mouse splenocytes at 10 ug/mL after 4 hrs; format: functional; procedure, shortened: as §3
MC-38 (Mus musculus) [13] = assay: Induction of hemorrhagic necrosis in colon 38 tumor bearing C57B1/6 mouse at 25 mg/kg, ip after 24 hrs relative to control; settings: route intraperitoneal

For `[N-]=[N+]=Nc1cccc2c(=O)c3cccc(CC(=O)O)c3oc12`, the Activity [1] was 50%, the Activity (HECPP [2]) was “Active” and the Activity (HECPP [3]) was “Active”. For the same molecule, the Activity (Splenocyte [4]) was 110 pg/mL and the Activity (MC-38 (Mus musculus) [5]) was >95%.
For `Cc1ccc2c(=O)c3cccc(CC(=O)O)c3oc2c1N=[N+]=[N-]`, the Activity [6] was 50%, the Activity (HECPP [7]) was “Active” and the Activity (Splenocyte [8]) was <50 pg/mL. The TNF production [9] was <50 pg/mL and the Activity (MC-38 (Mus musculus) [10]) was >95%.
For `Cc1ccc2c(=O)c3cccc(CC(=O)O)c3oc2c1C` [VADIMEZAN], the Activity (HECPP [11]) was “Active”, the Activity (Splenocyte [12]) was 180 pg/mL and the Activity (MC-38 (Mus musculus) [13]) was >95%.
